Assay results as given in ChEMBL document CHEMBL3272070, “Cycloalkanoindoles. 1. Syntheses and antiinflammatory actions of some acidic tetrahydrocarbazoles, cyclopentindoles, and cycloheptindoles” (J Med Chem, 1976).
Active and inactive are the calls of the source. The rule behind the calls is not given here.

Assays:
Rattus norvegicus [1] = assay: Acute antiinflammatory activity in po dosed rat assessed as inhibition of carrageenan-induced paw edema; type: functional
Rattus norvegicus [2] = assay: Ulcerogenicity in po dosed 24-hrs starved Charles-River rat assessed as lesions on stomach administered as single dose measured after 18 hrs; type: toxicity, organism-based; conditions: in vivo
Procedure, shortened: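 Male Charles River rats were starved 24 h and given a single oral dose. After 18 h they were killed by ether inhalation and their stomachs examined for lesions (erosion or ulcer). UD50, the dose producing lesions in 50% of rats, was derived by probit analysis.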

Rattus norvegicus [3] = assay: Chronic antiinflammatory activity against adjuvant-induced arthritis in po dosed rat assessed as decrease in volume of paw administered for 9 days starting 14 days after adjuvant injection and continued until day 22 by therapeutic test; type: functional
Procedure, shortened: (§1)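 Adjuvant arthritis was induced in groups of six rats by injecting Mycobacterium butyricum in mineral oil into the left hind foot pad. Oral dosing ran from day 14 to day 22 (nine doses). Injected-paw volume was measured by mercury displacement, and a decrease of ≥0.5 ml counted as a therapeutic effect. ED50 was derived by probit analysis of responder counts. The maximum screening dose was 100 mg/kg.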

Rattus norvegicus [4] = species on record: Rattus norvegicus; assay: Ratio of ED50 for ulcerogenicity in 24-hrs starved Charles-River rat to ED50 for chronic antiinflammatory activity against adjuvant-induced arthritis in rat
Procedure, shortened: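 Ratio of ulcerogenic UD50 to therapeutic ED50. UD50: single oral dose in 24 h-starved male Charles River rats, stomach lesions scored at 18 h. Therapeutic ED50: adjuvant-arthritic rats dosed orally days 14–22, with a ≥0.5 ml decrease in paw volume as the response. Both values were derived by probit analysis.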

Rattus norvegicus [5] = assay: Ratio of ED50 for acute antiinflammatory activity against carrageenan-induced paw edema in rat to ED50 for chronic antiinflammatory activity against adjuvant-induced arthritis in rat
Rattus norvegicus [6] = assay: Chronic antiinflammatory activity against adjuvant-induced arthritis in rat assessed as decrease in volume of paw at 100 mg/kg, po administered for 9 days starting 14 days after adjuvant injection and continued until day 22 by therapeutic test; type: functional, organism-based; parameters: dose 100 mg/kg; procedure, shortened: as §1
Rattus norvegicus [7] = assay: Chronic antiinflammatory activity against adjuvant-induced arthritis in rat assessed as decrease in volume of paw at 25 mg/kg, po administered for 9 days starting 14 days after adjuvant injection and continued until day 22 by therapeutic test; type: functional, organism-based; parameters: dose 25 mg/kg; procedure, shortened: as §1
Rattus norvegicus [8] = assay: Chronic antiinflammatory activity against adjuvant-induced arthritis in rat assessed as decrease in volume of paw at 10 mg/kg, po administered for 9 days starting 14 days after adjuvant injection and continued until day 22 by therapeutic test; type: functional, organism-based; parameters: dose 10 mg/kg; procedure, shortened: as §1

`CCCC1(CC(=O)O)OCCc2c1[nH]c1ccccc21` (stereo not drawn) [PRODOLIC ACID] was tested, and the ED50 (Rattus norvegicus [1]) was 89.9 mg/kg, the ED50 (Rattus norvegicus [2]) was 678 mg/kg and the ED50 (Rattus norvegicus [3]) was 9 mg/kg. The “Ratio ED50” value (Rattus norvegicus [4]) was 75.

In the case of `CCc1cccc2c3c([nH]c12)C(CC)(CC(=O)O)CCCC3` (stereo not drawn), the ED50 (Rattus norvegicus [3]) is reported as greater than 50 mg/kg.

For `COc1ccc2cc([C@H](C)C(=O)O)ccc2c1` [NAPROXEN], the ED50 (Rattus norvegicus [2]) was 28 mg/kg, the ED50 (Rattus norvegicus [3]) was 2.1 mg/kg and the “Ratio ED50” value (Rattus norvegicus [4]) was 13.

Work on `CCC1(CC(=O)O)CCCc2c1[nH]c1ccccc21` (stereo not drawn) yielded an ED50 (Rattus norvegicus [3]) of 3.3 mg/kg.

Molecule `CCCc1cccc2c3c([nH]c12)C(CC)(CC(=O)O)CCC3` (stereo not drawn) has an ED50 (Rattus norvegicus [1]) of 10.5 mg/kg, a Ratio (Rattus norvegicus [5]) of 10 and an ED50 (Rattus norvegicus [2]) of 24 mg/kg. The ED50 (Rattus norvegicus [3]) was 1.1 mg/kg and the “Ratio ED50” value (Rattus norvegicus [4]) was 24.

With `O=C(O)CC1CCCc2c1[nH]c1ccccc21` (stereo not drawn) the Activity (Rattus norvegicus [6]) was “inactive”.

`CC1(CC(=O)O)CCc2c1[nH]c1ccccc21` (stereo not drawn) was tested, and the Activity (Rattus norvegicus [7]) was “inactive”.

`COc1ccc2[nH]c3c(c2c1)CCC(C(=O)O)C3` (stereo not drawn) gave an ED50 (Rattus norvegicus [1]) of 12.7 mg/kg and an ED50 (Rattus norvegicus [3]) of 20 mg/kg.

In the case of `CCc1cccc2c3c([nH]c12)C(CC)(CC(=O)O)OCC3` (stereo not drawn) [ETODOLAC], the ED50 (Rattus norvegicus [1]) is reported as 10.2 mg/kg, the ED50 (Rattus norvegicus [2]) is reported as 60 mg/kg and the ED50 (Rattus norvegicus [3]) is reported as 0.7 mg/kg. The “Ratio ED50” value (Rattus norvegicus [4]) was 85.

`CCCCC1C(=O)N(c2ccccc2)N(c2ccccc2)C1=O` [PHENYLBUTAZONE] was tested, and the ED50 (Rattus norvegicus [2]) was 100 mg/kg and the ED50 (Rattus norvegicus [3]) was 5.4 mg/kg.

`CCC1(CC(=O)O)CCCc2c1[nH]c1c(C(C)C)cccc21` (stereo not drawn) showed an ED50 (Rattus norvegicus [3]) of 5.4 mg/kg.

`CCc1cccc2c3c([nH]c12)C(CC)(CC(=O)O)CCC3` (stereo not drawn) gave an ED50 (Rattus norvegicus [3]) of 1.9 mg/kg.

`CC1(CC(=O)O)CCCc2c1[nH]c1ccccc21` (stereo not drawn) was tested, and the Activity (Rattus norvegicus [6]) was “inactive”.

`CCC1(CC(=O)O)CCCc2c1[nH]c1ccc(OC)cc21` (stereo not drawn) was tested, and the Activity (Rattus norvegicus [7]) was “inactive”.

Molecule `CCc1cccc2c3c([nH]c12)C(CC)(CC(=O)O)CC3` (stereo not drawn) has an ED50 (Rattus norvegicus [3]) of 6.2 mg/kg.

`CCc1cccc2c3c([nH]c12)C(C)(CC(=O)O)CC3` (stereo not drawn) gave an ED50 (Rattus norvegicus [3]) greater than 50 mg/kg.

`O=C(O)C1CCc2c([nH]c3ccccc23)C1` (stereo not drawn) was tested, and the Activity (Rattus norvegicus [6]) was “inactive”.

`COc1ccc2c(c1)c(CC(=O)O)c(C)n2C(=O)c1ccc(Cl)cc1` [INDOMETHACIN] showed an ED50 (Rattus norvegicus [3]) of 0.2 mg/kg.

Work on `O=C(O)C1CCc2c([nH]c3ccc(Cl)cc23)C1` (stereo not drawn) yielded an ED50 (Rattus norvegicus [1]) of 10.2 mg/kg and an ED50 (Rattus norvegicus [3]) of 21.3 mg/kg.

Work on `CCC1(CC(=O)O)CCc2c1[nH]c1ccccc21` (stereo not drawn) yielded an ED50 (Rattus norvegicus [3]) of 100 mg/kg.

`CCCCc1cccc2c3c([nH]c12)C(CC)(CC(=O)O)CCC3` (stereo not drawn) gave an ED50 (Rattus norvegicus [3]) of 4.2 mg/kg.

In the case of `CCc1cccc2c3c([nH]c12)C(C)(CC(=O)O)CCCC3` (stereo not drawn), the Activity (Rattus norvegicus [8]) is reported as “inactive”.

In the case of `CCCC1(CC(=O)O)CCCc2c1[nH]c1ccccc21` (stereo not drawn), the ED50 (Rattus norvegicus [3]) is reported as 20 mg/kg.
